Measurements reported in ChEMBL document CHEMBL4304819, “Natural product pectolinarigenin exhibits potent anti-metastatic activity in colorectal carcinoma cells in vitro and in vivo” (2019).
Activity calls are given as the source filed them. No cut-off for these calls is given here.

Assays:
HCT-116 [1] = assay: Induction of apoptosis in human HCT116 cells assessed as increase in cleaved caspase-3 expression after 48 hrs by Western blot analysis; assay type: functional, cell-based
How it was run: (§1)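 Cells treated 48 h at 0, 10, 20 and 40 μM, washed in cold PBS, lysed in RIPA; protein equalized by Lowry assay, resolved by SDS-PAGE, transferred to PVDF, blocked 1 h at 37 °C, primary antibody overnight at 4 °C, secondary 1 h, ECL detection, densitometry. β-actin loading control.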

HCT-116 [2] = assay: Induction of apoptosis in human HCT116 cells assessed as late apoptotic cells at 10 uM after 48 hrs by Annexin V-FITC/propidium iodide staining-based flow cytometric analysis (reference value: 3.87 %); assay type: functional
How it was run: (§2)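 Cells (1–2 × 10^5 per well) seeded in six-well plates 24 h, treated at 0–40 μM for 24 h or 48 h, harvested, washed twice in cold PBS, stained with Annexin V-FITC/PI and analysed by flow cytometry; early (Annexin V only) and late (Annexin V and PI) apoptotic fractions quantified; three experiments.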

[3] = target: Signal transducer and activator of transcription 3 (Mus musculus) (UniProt P42227); assay: Antitumor activity against mouse CT26 cells allografted in Balb/c mouse assessed as inhibition of STAT3 phosphorylation in tumour tissue at 25 to 50 mg/kg, ip administered daily for 14 days starting from 6 days post implantation by immunohistochemical analysis; assay type: organism-based
How it was run: (§3)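 Female BALB/c mice (6–8 weeks) injected ip with 5 × 10^5 CT26 cells; from day 6, randomized (eight per group) to ip vehicle, 25 or 50 mg/kg once daily for 14 days. Abdominal circumference and body weight every 3 days; abdominal nodules counted by eye and weighed; spleens assessed; paraffin tumour sections immunostained (Ki-67, MMP-9, p-Stat3) with DAB detection.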

HCT-116 [4] = assay: Antimigratory activity against human HCT116 cells assessed as inhibition of cell migration after 48 hrs by crystal violet staining based Boyden-chamber cell migration assay; assay type: functional
How it was run: (§4)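 Boyden chamber, 8 μm pores: 1 × 10^5 cells in serum-free medium above, 10% FBS medium below, compound at various concentrations in both chambers; migration 48 h. Non-migrated cells swabbed off; migrated cells fixed in methanol, stained 0.5% crystal violet 20 min, counted in six random fields under light microscope; expressed as % inhibition versus untreated.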

HCT-116 [5] = assay: Antiproliferative activity against human HCT116 cells assessed as reduction in cell viability up to 40 uM by MTT assay; assay type: functional, cell-based; conditions: TDE = time-dependent effect
How it was run: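 Exponentially growing cells (2–6 × 10^3 per well) seeded in 96-well plates for 24 h, then exposed to 0, 2.5, 5, 10, 20, 40 µM for 24, 48 and 72 h. MTT (5 mg/mL stock) added 2–4 h at 37 °C; formazan dissolved in DMSO, absorbance at 570 nm. Three independent experiments.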

HCT-116 [6] = assay: Antiinvasive activity against human HCT116 cells after 48 hrs by crystal violet staining based light microscopic analysis; assay type: functional, cell-based
How it was run: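 Transwell membrane upper surface coated with Matrigel diluted 1:5 in serum-free medium. 5 × 10^4 cells in serum-free medium in upper part, 10% FBS medium below, treated with various concentrations for 48 h. Non-invading cells removed; underside cells fixed in methanol, stained with 0.5% crystal violet, counted by light microscopy; expressed as % inhibition versus untreated.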

SW48 = assay: Inhibition of colony formation in human SW48 cells assessed as reduction in size of colonies up to 40 uM incubated for 24 hrs supplemented with fresh medium containing compound every 3 days for 12 days by crystal violet staining-based microscopic analysis; assay type: functional, cell-based
How it was run: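 400–800 cells per well seeded in 6-well plates; after 24 h, PEC (0–40 μM) added. Medium with or without compound replaced every three days for 12 days. Colonies washed in cold PBS, fixed in methanol, stained 15 min with 0.5% crystal violet and counted under a microscope. Mean ± SD of three experiments.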

CT26 [7] = assay: Antimetastatic activity against mouse CT26 cells allografted in Balb/c mouse assessed as reduction in abdominal circumference at 25 to 50 mg/kg, ip administered daily for 14 days starting from 6 days post implantation; assay type: functional, organism-based; how it was run: as §3
CT26 [8] = assay: Anticlonogenic activity against mouse CT26 cells assessed as reduction in colony formation up to 40 uM incubated for 24 hrs supplemented with fresh medium containing compound every 3 days for 12 days by crystal violet staining-based microscopic analysis; assay type: functional, cell-based
How it was run: (§5)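 Cells seeded at 400–800 per well in 6-well plates; after 24 h, treated with 0–40 μM in fresh medium (with or without compound) replaced every three days for 12 days. Colonies fixed in methanol, stained with 0.5% crystal violet for 15 min and counted by microscope; reported as surviving colonies, mean ± SD of three experiments.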

CT26 [9] = assay: Antimetastatic activity against mouse CT26 cells allografted in Balb/c mouse assessed as increase in infiltration of CD8+ T cells in blood at 25 mg/kg, ip administered daily for 14 days starting from 6 days post implantation flow cytometric analysis (reference value: 1.35 %); assay type: functional
HCT-116 [10] = assay: Induction of apoptosis in human HCT116 cells assessed as decrease in Bcl-2 protein expression up to 40 uM after 48 hrs by Western blot analysis; assay type: functional, cell-based; how it was run: as §1
CT26 [11] = assay: Antimetastatic activity against mouse CT26 cells allografted in Balb/c mouse assessed as reduction in splenomegaly at 25 to 50 mg/kg, ip administered daily for 14 days starting from 6 days post implantation; assay type: functional, organism-based; how it was run: as §3
CT26 [12] = assay: Antimigratory activity against mouse CT26 cells assessed as inhibition of cell migration after 48 hrs by crystal violet staining based Boyden-chamber cell migration assay; assay type: functional; how it was run: as §4
HCT-116 [13] = assay: Induction of apoptosis in human HCT116 cells assessed as decrease in pro-caspase-3 expression up to 40 uM after 48 hrs by Western blot analysis; assay type: functional, cell-based; how it was run: as §1
HCT-116 [14] = assay: Induction of apoptosis in human HCT116 cells assessed as necrotic cells at 40 uM after 48 hrs by Annexin V-FITC/propidium iodide staining-based flow cytometric analysis (reference value: 8.24 %); assay type: functional; how it was run: as §2
HCT-116 [15] = assay: Induction of apoptosis in human HCT116 cells assessed as late apoptotic cells at 40 uM after 48 hrs by Annexin V-FITC/propidium iodide staining-based flow cytometric analysis (reference value: 3.87 %); assay type: functional; how it was run: as §2
CT26 [16] = assay: Induction of apoptosis in mouse CT26 cells assessed as early apoptotic cells at 20 uM after 48 hrs by Annexin V-FITC/propidium iodide staining-based flow cytometric analysis (reference value: 2.84 %); assay type: functional
How it was run: (§6)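 CT26 cells seeded at 1–2 × 10^5 per well in six-well plates for 24 h, then exposed to PEC (0–40 μM) for 24 or 48 h. Cells harvested, washed twice in cold PBS, stained with Annexin V-FITC/PI and read by flow cytometry. Early apoptotic = Annexin V+ only; late apoptotic = Annexin V+/PI+. Mean ± SD of three experiments.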

HCT-116 [17] = assay: Induction of apoptosis in human HCT116 cells assessed as early apoptotic cells at 40 uM after 48 hrs by Annexin V-FITC/propidium iodide staining-based flow cytometric analysis (reference value: 1.23 %); assay type: functional; how it was run: as §2
HCT-116 [18] = assay: Anticlonogenic activity against human HCT116 cells assessed as reduction in colony formation up to 40 uM incubated for 24 hrs supplemented with fresh medium containing compound every 3 days for 12 days by crystal violet staining-based microscopic analysis; assay type: functional, cell-based; how it was run: as §5
CT26 [19] = assay: Induction of apoptosis in mouse CT26 cells assessed as necrotic cells at 20 uM after 48 hrs by Annexin V-FITC/propidium iodide staining-based flow cytometric analysis (reference value: 1.80 %); assay type: functional; how it was run: as §6

Chain of Signal transducer and activator of transcription 3 (Mus musculus) (P42227 whole entry): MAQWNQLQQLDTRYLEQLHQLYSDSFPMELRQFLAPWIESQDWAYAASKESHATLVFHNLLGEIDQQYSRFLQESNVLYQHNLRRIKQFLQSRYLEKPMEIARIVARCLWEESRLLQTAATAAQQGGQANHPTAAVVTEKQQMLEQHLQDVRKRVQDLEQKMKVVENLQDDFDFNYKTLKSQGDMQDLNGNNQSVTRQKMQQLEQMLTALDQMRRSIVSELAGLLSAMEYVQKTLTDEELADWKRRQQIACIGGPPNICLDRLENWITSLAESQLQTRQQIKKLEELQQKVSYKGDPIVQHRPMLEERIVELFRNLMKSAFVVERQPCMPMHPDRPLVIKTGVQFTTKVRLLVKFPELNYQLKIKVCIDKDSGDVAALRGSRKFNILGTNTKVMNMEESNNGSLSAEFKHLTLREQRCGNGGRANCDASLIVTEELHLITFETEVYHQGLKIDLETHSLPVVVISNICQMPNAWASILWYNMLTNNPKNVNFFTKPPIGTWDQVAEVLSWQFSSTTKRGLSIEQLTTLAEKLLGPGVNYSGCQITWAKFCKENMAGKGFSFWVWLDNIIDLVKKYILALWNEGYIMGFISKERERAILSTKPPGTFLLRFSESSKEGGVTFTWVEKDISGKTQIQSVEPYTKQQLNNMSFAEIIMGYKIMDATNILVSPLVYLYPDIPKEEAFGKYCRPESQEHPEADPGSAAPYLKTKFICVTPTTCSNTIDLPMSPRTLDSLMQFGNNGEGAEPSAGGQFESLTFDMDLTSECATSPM

Structure (SMILES): COc1ccc(-c2cc(=O)c3c(O)c(OC)c(O)cc3o2)cc1 [PECTOLINARIGENIN]
- Activity (HCT-116 [1]): Dose-dependent effect
- Activity (HCT-116 [2]): 5.81%
- inhibition [3]: Active
- inhibition (HCT-116 [4]): Dose-dependent effect
- inhibition (HCT-116 [5]): Tde
- inhibition (HCT-116 [6]): Dose-dependent effect
- inhibition (SW48): Active
- Activity (CT26 [7]): Active
- inhibition (CT26 [8]): Active
- Activity (CT26 [9]): 2.59%
- Activity (HCT-116 [10]): Active
- Activity (CT26 [11]): Active
- inhibition (CT26 [12]): Dose-dependent effect
- Activity (HCT-116 [13]): Active
- Activity (HCT-116 [14]): 7.17%
- Activity (HCT-116 [15]): 9.67%
- Activity (CT26 [16]): 8.14%
- Activity (HCT-116 [17]): 9.42%
- inhibition (HCT-116 [18]): Active
- Activity (CT26 [19]): 1.94%
